This note sets out measurements from ChEMBL document CHEMBL3861998, “Development of 6-arylcoumarins as nonsteroidal progesterone antagonists. Structure-activity relationships and fluorescence properties” (Bioorg Med Chem, 2016).

pIC50: −log10 of the molar value.

The first data set concerns the target T1, Androgen receptor (Mus musculus, UniProt P19091).
T1 sequence (P19091 whole entry): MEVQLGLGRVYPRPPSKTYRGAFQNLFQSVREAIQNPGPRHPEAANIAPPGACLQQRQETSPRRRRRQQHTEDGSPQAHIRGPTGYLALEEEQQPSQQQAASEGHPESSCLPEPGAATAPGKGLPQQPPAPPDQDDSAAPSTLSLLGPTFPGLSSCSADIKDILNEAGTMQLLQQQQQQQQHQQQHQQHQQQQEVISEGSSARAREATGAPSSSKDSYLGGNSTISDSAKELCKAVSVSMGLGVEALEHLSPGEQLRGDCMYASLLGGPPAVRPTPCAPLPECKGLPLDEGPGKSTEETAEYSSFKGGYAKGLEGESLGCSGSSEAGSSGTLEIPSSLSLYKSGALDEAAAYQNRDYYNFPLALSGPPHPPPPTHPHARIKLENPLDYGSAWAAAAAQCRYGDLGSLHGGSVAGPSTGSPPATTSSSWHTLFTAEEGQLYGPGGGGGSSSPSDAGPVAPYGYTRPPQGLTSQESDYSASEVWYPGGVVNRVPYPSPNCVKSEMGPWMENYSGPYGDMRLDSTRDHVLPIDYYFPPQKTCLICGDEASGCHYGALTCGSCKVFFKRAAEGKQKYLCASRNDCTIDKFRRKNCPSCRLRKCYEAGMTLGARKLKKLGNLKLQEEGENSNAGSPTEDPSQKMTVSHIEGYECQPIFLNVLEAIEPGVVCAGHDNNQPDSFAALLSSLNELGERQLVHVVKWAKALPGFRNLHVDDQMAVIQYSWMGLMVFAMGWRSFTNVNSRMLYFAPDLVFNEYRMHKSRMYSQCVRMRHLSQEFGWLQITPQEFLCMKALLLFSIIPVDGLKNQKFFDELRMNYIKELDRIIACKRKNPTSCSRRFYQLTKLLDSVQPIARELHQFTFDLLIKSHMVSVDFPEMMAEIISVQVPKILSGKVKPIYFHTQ
In words: Antagonist activity at AR in mouse SC3 cells assessed as inhibition of dihydrotestosterone-induced cell growth at 10^-5 M measured after 3 days by CCK8 assay. It is filed as cell-based. Conditions: sc-3, 72 h, 10 µM; call rule not given here. The procedure, abridged:
(§1)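 SC-3 cells kept in MEMα with 2% FBS and 1 nM DHT at 37°C, 5% CO₂. Trypsinized, diluted to 20,000 cells/mL in MEMα with 2% charcoal-stripped FBS, seeded and held 24 h. Serial dilutions of compound or DMSO control added with 1 nM DHT. Incubated 3 days at 37°C. Cell number read by WST-8 (CCK-8), 2 h, absorbance at 450 nm. Triplicate or more.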
Background: Formazan colour is commonly taken as a measure of viable cells.
For the compound `CCN(CC)c1cc2oc(=O)ccc2cc1-c1ccc(C#N)n1C`, the “inhibition (INH)” value is reported as “Active”.

The next data set deals with T1, Androgen receptor. Briefly: Antagonist activity at AR in mouse SC3 cells assessed as inhibition of dihydrotestosterone-induced cell growth 10^-5 to 10^-7 M measured after 3 days by CCK8 assay. The conditions noted are these: sc-3, 72 h. It is filed as cell-based. In a few lines: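 SC-3 cells maintained in MEMα with 2% FBS and 1 nM DHT, 37°C, 5% CO2. Seeded at 20,000 cells/mL in MEMα with 2% charcoal-stripped FBS and held 24 h. Serial dilutions of compound (DMSO control) added with 1 nM DHT, then 3 days at 37°C. WST-8 (CCK-8) added for 2 h, absorbance read at 450 nm. Triplicate or more.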
For the compound `CC(C)(O)C(=O)Nc1ccc([N+](=O)[O-])c(C(F)(F)F)c1` [HYDROXYFLUTAMIDE], the “inhibition (INH)” value is “Active”. The same measure, in the same setting: with `COc1cc2oc(=O)cc(C)c2cc1-c1ccc(C#N)n1C` the entry was “Active”.

In a further data set the target is T2, Progesterone receptor (Homo sapiens, UniProt P06401).
T2 sequence (P06401 whole entry): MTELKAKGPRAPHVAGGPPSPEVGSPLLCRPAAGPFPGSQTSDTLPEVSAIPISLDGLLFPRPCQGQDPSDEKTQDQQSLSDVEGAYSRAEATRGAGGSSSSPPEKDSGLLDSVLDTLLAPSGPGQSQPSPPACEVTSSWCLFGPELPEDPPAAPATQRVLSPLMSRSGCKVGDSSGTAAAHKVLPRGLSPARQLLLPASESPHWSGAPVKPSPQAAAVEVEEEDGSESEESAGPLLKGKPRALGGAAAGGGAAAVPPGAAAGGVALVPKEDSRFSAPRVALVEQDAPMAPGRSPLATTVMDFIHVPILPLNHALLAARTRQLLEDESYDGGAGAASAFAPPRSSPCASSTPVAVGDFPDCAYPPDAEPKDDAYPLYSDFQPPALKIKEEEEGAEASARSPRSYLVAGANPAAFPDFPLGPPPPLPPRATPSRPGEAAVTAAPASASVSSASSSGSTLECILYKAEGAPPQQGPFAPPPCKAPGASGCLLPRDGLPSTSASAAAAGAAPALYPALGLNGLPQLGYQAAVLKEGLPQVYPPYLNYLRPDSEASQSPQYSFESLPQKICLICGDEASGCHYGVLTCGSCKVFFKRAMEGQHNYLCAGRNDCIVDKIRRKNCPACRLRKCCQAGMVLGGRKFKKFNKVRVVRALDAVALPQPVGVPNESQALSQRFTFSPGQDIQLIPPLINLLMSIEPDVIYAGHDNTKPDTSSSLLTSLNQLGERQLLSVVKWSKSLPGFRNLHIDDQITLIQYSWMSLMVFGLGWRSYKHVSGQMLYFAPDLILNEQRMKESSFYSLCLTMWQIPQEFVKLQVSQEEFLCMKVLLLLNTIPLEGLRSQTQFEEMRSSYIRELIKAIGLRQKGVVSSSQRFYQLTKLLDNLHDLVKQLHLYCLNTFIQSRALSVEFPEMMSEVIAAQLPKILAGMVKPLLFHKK
Briefly: Antagonist activity at PR in human T47D cells assessed as inhibition of progesterone-induced alkaline phosphatase expression after 24 hrs by alkaline phopshatase assay. It is filed as cell-based.
Settings: not given
The procedure, abridged: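 T-47D cells seeded at 10^4 cells/well and incubated overnight at 37°C, 5% CO₂. Fresh medium with compound added for 24 h. Cells fixed in 1.8% formalin in PBS and washed. Substrate was 1 mg/mL p-nitrophenyl phosphate in diethanolamine buffer, pH 9.0, 2 mM MgCl₂, for 2 h at room temperature in the dark. Stopped with 1 M NaOH; absorbance read at 405 nm.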
For orientation: pIC50 means −log10 of the IC50, conventionally taken in molar units. Consider `N#Cc1ccc(-c2ccc3oc(=O)ccc3c2)[nH]1`, for which the negative-log IC50 (pIC50) was 6.85. Same read-out and setting: then `CC(=O)c1ccc(-c2ccc3oc(=O)ccc3c2)s1`, with 6.62. Turning to `N#Cc1ccc(-c2ccc3oc(=O)ccc3c2)n1Cc1cc(F)cc(F)c1`, the negative logarithm of the IC50 (pIC50) is 6.80. Same read-out and setting: then `Cc1ccc(-c2ccc3oc(=O)ccc3c2)s1`, with 6.36.

`CCn1c(C#N)ccc1-c1cc2c(C)cc(=O)oc2cc1OC`: the negative logarithm of the IC50 (pIC50) was 7.42. As to `Cc1cc(=O)oc2cc(O)c(-c3ccc(C#N)n3C)cc12`, the negative logarithm of the IC50 (pIC50) is 6.52. `CCCCCCn1c(C#N)ccc1-c1cc2c(C)cc(=O)oc2cc1OC`: the pIC50 is 6.74. Still for that read-out and setting: then `N#Cc1ccc(-c2ccc3oc(=O)ccc3c2)n1CC1CCCCC1`, with 7.51; and `CCn1c(C#N)ccc1-c1ccc2oc(=O)ccc2c1`, with 6.66.

For the compound `CCN(CC)c1cc2oc(=O)ccc2cc1-c1ccc(C#N)n1CC`, the pIC50 was 6.60. On the same count and under the same terms, then `COc1cc2oc(=O)cc(C)c2cc1-c1ccc(C#N)n1Cc1ccccc1`, with 6.64; and `N#Cc1ccc(-c2ccc3oc(=O)ccc3c2)s1`, with 6.85. On the same count and under the same terms, then `N#Cc1ccc(-c2ccc3oc(=O)ccc3c2)n1Cc1ccc2ccccc2c1`, with 6.54; and `CCCCCCn1c(C#N)ccc1-c1ccc2oc(=O)ccc2c1`, with 7.47; and `COc1cc2oc(=O)cc(C)c2cc1-c1ccc(C#N)n1Cc1ccc(C#N)cc1`, with 6.32. On to `CCN(CC)c1cc2oc(=O)ccc2cc1-c1ccc(C#N)[nH]1`, for which the negative logarithm of the IC50 (pIC50) is 6.92. Still for that read-out and setting: then `COc1cc2oc(=O)cc(C)c2cc1-c1ccc(C#N)[nH]1`, with 6.59; and `N#Cc1ccc(Cn2c(C#N)ccc2-c2ccc3oc(=O)ccc3c2)cc1`, with 6.54; and `COc1cc2oc(=O)cc(C)c2cc1-c1ccc(C#N)n1Cc1ccc(F)cc1`, with 6.24. Take `N#Cc1ccc(-c2ccc3oc(=O)ccc3c2)n1Cc1c(F)c(F)c(F)c(F)c1F`: the negative logarithm of the IC50 (pIC50) is 6.72.

`N#Cc1ccc(-c2ccc3oc(=O)ccc3c2)n1Cc1ccccc1`: the pIC50 is 7.25.

On to `CCN(CC)c1cc2oc(=O)ccc2cc1-c1ccc(C#N)n1C`, for which the negative logarithm of the IC50 (pIC50) was 6.62. For the compound `Cc1ccsc1-c1ccc2oc(=O)ccc2c1`, the negative-log IC50 (pIC50) was 6.82. On to `COc1cc2oc(=O)cc(C)c2cc1-c1ccc(C#N)n1C`, for which the pIC50 was 7.62. The same measure, in the same setting: then `CCN(CC)c1cc2oc(=O)ccc2cc1-c1ccc(C#N)n1CC#N`, with 6.07; and `N#CCn1c(C#N)ccc1-c1ccc2oc(=O)ccc2c1`, with 4.80. On the same count and under the same terms, with `CCN(CC)c1cc2oc(=O)ccc2cc1-c1ccc(C#N)n1Cc1ccccc1` the figure was 6.24; with `N#Cc1ccc(-c2ccc3oc(=O)ccc3c2)n1Cc1ccc(F)cc1`, 6.68; with `COc1cc2oc(=O)cc(C)c2cc1-c1ccc(C#N)n1CC1CCCCC1`, 6.26. The same measure, in the same setting: with `N#Cc1ccc(-c2ccc3oc(=O)ccc3c2)n1Cc1ccc([N+](=O)[O-])cc1` the figure was 6.35; with `O=c1ccc2cc(-c3sccc3Cl)ccc2o1`, 6.64.

The target in the next data set is T2, Progesterone receptor. Briefly: Displacement of [1,2,6,7-3H]progesterone from recombinant human GST-tagged PR-LBD (675 to 933 residues) expressed in baculovirus-infected insect cells measured after 24 hrs by liquid scintillation counting method.
Settings: not given
In a few lines:
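Incubated with 4 nM [³H]progesterone and compound (final DMSO 3%) for 24 h at 4°C in the dark. Nonspecific binding set with 200-fold excess unlabeled progesterone. Free ligand removed with dextran/γ-globulin-coated charcoal, 5 min at 4°C, then centrifuged; supernatant counted by liquid scintillation. Duplicates.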
Regarding `Cc1cc(=O)oc2cc(O)c(-c3ccc(C#N)n3C)cc12`, the negative logarithm of the IC50 (pIC50) is 4.80. `CCCCCCn1c(C#N)ccc1-c1ccc2oc(=O)ccc2c1`: the pIC50 was 6.80. The same measure, in the same setting: with `N#Cc1ccc(-c2ccc3oc(=O)ccc3c2)n1Cc1ccccc1` the figure was 6.10. The same measure, in the same setting: then `CCN(CC)c1cc2oc(=O)ccc2cc1-c1ccc(C#N)n1C`, with 5.87. Same read-out and setting: with `COc1cc2oc(=O)cc(C)c2cc1-c1ccc(C#N)n1C` the figure was 6.00.

For the next data set, the species on record is Mus musculus. Briefly: Cytotoxicity against mouse SC3 cells assessed as effect on cell growth at 10^-5 to 10^-7 M after 3 days by CCK8 assay. It is filed as toxicity. Conditions: sc-3, 72 h. The procedure, abridged: as §1
Regarding `CCN(CC)c1cc2oc(=O)ccc2cc1-c1ccc(C#N)n1C`, the Activity entry was “Non-Toxic”. On the same count and under the same terms, then `COc1cc2oc(=O)cc(C)c2cc1-c1ccc(C#N)n1C`, with “Non-Toxic”.

The next data set deals with T3, Glucocorticoid receptor (Homo sapiens, UniProt P04150).
T3 sequence (P04150 whole entry): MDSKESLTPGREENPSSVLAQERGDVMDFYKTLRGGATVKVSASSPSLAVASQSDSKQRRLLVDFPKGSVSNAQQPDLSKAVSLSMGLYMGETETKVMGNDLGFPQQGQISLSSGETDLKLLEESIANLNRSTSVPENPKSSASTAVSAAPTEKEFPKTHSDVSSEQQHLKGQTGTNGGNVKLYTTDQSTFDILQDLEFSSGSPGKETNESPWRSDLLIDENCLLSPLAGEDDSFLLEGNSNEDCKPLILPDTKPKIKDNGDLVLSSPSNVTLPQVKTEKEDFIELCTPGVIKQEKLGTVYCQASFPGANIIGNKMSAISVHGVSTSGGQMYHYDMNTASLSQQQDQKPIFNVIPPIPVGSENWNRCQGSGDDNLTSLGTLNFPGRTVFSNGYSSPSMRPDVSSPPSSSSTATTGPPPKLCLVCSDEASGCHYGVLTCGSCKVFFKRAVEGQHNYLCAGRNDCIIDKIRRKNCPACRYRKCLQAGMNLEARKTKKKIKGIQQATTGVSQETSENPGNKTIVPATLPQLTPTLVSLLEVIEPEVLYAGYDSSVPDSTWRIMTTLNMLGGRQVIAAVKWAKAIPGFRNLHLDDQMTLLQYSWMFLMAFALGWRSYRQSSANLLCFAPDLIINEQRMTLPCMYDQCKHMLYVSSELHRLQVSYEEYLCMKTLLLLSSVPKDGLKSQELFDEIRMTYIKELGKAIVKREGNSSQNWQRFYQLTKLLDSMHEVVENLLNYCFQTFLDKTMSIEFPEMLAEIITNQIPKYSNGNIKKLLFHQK
In words: Displacement of [3H]dexamethasone from human GR measured after 18 hrs by scintillation counting method.
Settings: not given
The procedure, abridged: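 hGR at 1.25 nM final in 50 mM KH₂PO₄ pH 7.4 with 10 mM sodium molybdate and 1 mM DTT. Incubated with 10^-9 M [³H]dexamethasone and compounds at 10^-7 to 10^-5 M, 0.4% DMSO, for 18 h. Nonspecific binding set with 10^-5 M triamcinolone acetonide. Bound ligand collected by vacuum filtration on glass-fiber filters and counted. Duplicates.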
For orientation: Loss of bound radioactivity is the signal in a displacement assay; it reports binding, not function.
Turning to `CCN(CC)c1cc2oc(=O)ccc2cc1-c1ccc(C#N)n1C`, the negative-log IC50 (pIC50) was 5.00.
